Columns and labels:
[1] = molecular target: T1, Delta-type opioid receptor (Homo sapiens, UniProt P41143); assay: Intrinsic activity at human delta opioid receptor expressed in CHO cells by [35S]GTPgammaS binding assay; format: functional, cell-based
Mu-type opioid receptor [2] = molecular target: T2, Mu-type opioid receptor (Homo sapiens, UniProt P35372); assay: Agonist activity at human mu opioid receptor expressed in CHO cells by [35S]GTPgammaS binding assay relative to DAMGO; format: functional, cell-based
T2 sequence (P35372 whole entry): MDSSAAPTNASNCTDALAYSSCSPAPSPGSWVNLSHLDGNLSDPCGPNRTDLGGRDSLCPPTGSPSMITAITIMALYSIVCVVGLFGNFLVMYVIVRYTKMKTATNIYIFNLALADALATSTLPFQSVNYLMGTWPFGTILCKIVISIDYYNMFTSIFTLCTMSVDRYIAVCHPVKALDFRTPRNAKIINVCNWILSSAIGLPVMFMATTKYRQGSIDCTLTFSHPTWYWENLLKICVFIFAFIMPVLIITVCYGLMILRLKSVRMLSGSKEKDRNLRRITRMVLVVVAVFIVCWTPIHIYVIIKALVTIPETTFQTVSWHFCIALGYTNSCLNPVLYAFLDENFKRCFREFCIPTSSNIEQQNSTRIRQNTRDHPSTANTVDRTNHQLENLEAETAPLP
Summary of the method: (§1)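 Membranes from CHO cells over-expressing the human receptor. Stimulated [35S]GTPγS binding measured with eight concentrations chosen to define both asymptotes of the concentration-response curve. EC50 and Emax calculated. Emax expressed as a percentage of the Emax of the standard agonist on the same plate: DAMGO (mu), DPDPE (delta), U50,488 (kappa). Mean ± SE of at least three experiments.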

Mu-type opioid receptor [3] = molecular target: T2, Mu-type opioid receptor; assay: Agonist activity at human mu opioid receptor expressed in CHO cells by [35S]GTPgammaS binding assay; format: functional, cell-based; summary of the method: as §1
[4] = molecular target: T1, Delta-type opioid receptor; assay: Intrinsic agonist activity at human delta opioid receptor expressed in CHO cells by [35S]GTPgammaS binding assay; format: functional, cell-based
[5] = molecular target: T3, Kappa-type opioid receptor (Homo sapiens, UniProt P41145); assay: Displacement of [3H]U-69593 from human kappa opioid receptor expressed in CHO cells; format: cell-based
T3 sequence (P41145 whole entry): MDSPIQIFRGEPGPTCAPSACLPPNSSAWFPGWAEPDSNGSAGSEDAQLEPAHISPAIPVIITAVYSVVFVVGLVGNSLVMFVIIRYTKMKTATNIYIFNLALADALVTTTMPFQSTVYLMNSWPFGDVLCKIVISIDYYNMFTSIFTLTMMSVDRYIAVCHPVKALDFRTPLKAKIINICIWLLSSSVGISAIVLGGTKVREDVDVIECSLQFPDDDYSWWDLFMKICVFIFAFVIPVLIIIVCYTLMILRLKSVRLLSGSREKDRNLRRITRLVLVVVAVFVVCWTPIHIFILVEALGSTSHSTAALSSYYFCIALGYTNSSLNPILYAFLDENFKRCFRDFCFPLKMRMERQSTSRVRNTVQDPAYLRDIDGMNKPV
Summary of the method: (§2)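 Competition radioligand binding at the human receptors, run at the Psychoactive Drug Screening Program. Radioligands were [3H]DAMGO (MOR), [3H]DADLE (DOR) and [3H]U69,593 (KOR). Radioligand Kd determined by homologous competition binding with the receptor-specific radioligand. Ki values reported.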

Mu-type opioid receptor [6] = molecular target: T2, Mu-type opioid receptor; assay: Displacement of [3H]DAMGO from human mu opioid receptor expressed in CHO cells; format: cell-based; summary of the method: as §2
[7] = molecular target: T1, Delta-type opioid receptor; assay: Displacement of [3H]DADLE from human delta opioid receptor expressed in CHO cells; format: cell-based
Summary of the method: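 Competition radioligand binding at the human receptors, run at the Psychoactive Drug Screening Program. Radioligand Kd determined by homologous competition binding with the receptor-specific radioligand. Ki values reported.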

[8] = molecular target: T1, Delta-type opioid receptor; assay: Agonist activity at human delta opioid receptor expressed in CHO cells by [35S]GTPgammaS binding assay relative to DPDPE; format: functional, cell-based; summary of the method: as §1
[9] = molecular target: T1, Delta-type opioid receptor; assay: Agonist activity at human delta opioid receptor expressed in CHO cells by [35S]GTPgammaS binding assay; format: functional, cell-based; summary of the method: as §1
[10] = molecular target: T3, Kappa-type opioid receptor; assay: Agonist activity at human kappa opioid receptor expressed in CHO cells by [35S]GTPgammaS binding assay; format: functional, cell-based; summary of the method: as §1
[11] = molecular target: T3, Kappa-type opioid receptor; assay: Agonist activity at human kappa opioid receptor expressed in CHO cells by [35S]GTPgammaS binding assay relative to U50,488; format: functional, cell-based; summary of the method: as §1
[12] = molecular target: T3, Kappa-type opioid receptor; assay: Antagonist activity at human kappa opioid receptor expressed in CHO cells by [35S]GTPgammaS binding assay; format: functional, cell-based
Summary of the method: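 Inhibition of [35S]GTPγS binding stimulated by the selective agonist in CHO cells over-expressing the human receptor. Agonists were DPDPE (delta) and U69,593 (kappa). Agonist dose-response curves run with and without a single concentration of test compound. Ke = [L]/(DR−1), where DR is the ratio of agonist EC50 with and without test compound. Mean ± SE of at least three experiments.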

T1 sequence (P41143 whole entry): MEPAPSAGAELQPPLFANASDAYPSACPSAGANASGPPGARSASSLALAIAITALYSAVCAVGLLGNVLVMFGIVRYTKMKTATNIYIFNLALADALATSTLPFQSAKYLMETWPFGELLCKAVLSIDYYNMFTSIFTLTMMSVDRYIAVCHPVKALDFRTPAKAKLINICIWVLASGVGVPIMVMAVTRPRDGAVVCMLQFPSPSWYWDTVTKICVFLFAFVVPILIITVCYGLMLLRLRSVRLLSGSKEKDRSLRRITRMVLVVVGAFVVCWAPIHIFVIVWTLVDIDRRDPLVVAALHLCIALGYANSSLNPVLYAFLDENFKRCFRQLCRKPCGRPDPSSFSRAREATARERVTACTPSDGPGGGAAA

Row | SMILES | Intrinsic activity [1] [µM] | Emax (Mu-type opioid receptor [2]) [%] | EC50 (Mu-type opioid receptor [3]) [nM] | Agonist potency [4] [nM] | Ki [5] [nM] | Ki (Mu-type opioid receptor [6]) [nM] | Ki [7] [nM] | Emax [8] [%] | EC50 [9] [nM] | EC50 [10] [nM] | Emax [11] [%] | EC50 ([9]; cho) [nM] | EC50 (Mu-type opioid receptor [3]; cho) [nM] | Ke [12] [nM]
1 | CCN(C)[C@H]1C[C@H]2C[C@@](c3cccc(O)c3)(C1)[C@H](C)CN2CCCc1ccccc1 | > 5 | 94 | 60 | > 5000 |  |  |  |  |  |  |  |  |  | 
2 | C[C@@H]1CN(CCCc2ccccc2)[C@@H]2CCC[C@]1(c1cccc(O)c1)C2 |  |  |  |  | 7.79 | 1.61 | 161 |  |  |  |  |  |  | 
3 | CN[C@H]1C[C@H]2C[C@@](c3cccc(O)c3)(C1)[C@H](C)CN2CCCc1ccccc1 |  | 105 | 15 |  | 20.9 | 0.371 | 36.2 | 101 | 14.8 |  |  |  |  | 
4 | CCCN[C@H]1C[C@H]2C[C@@](c3cccc(O)c3)(C1)[C@H](C)CN2CCCc1ccccc1 |  | 57 | 18 | > 5000 | 1.4 | 1.66 | 73.8 |  |  | 293 | 20.7 |  |  | 
5 | C[C@@H]1CN(CCCc2ccccc2)[C@H]2C[C@H](NCC3CC3)C[C@]1(c1cccc(O)c1)C2 |  | 52 | 130 |  | 13.7 | 7.55 |  |  |  |  |  |  |  | 
6 | C[C@@H]1CN(CCCc2ccccc2)[C@H]2C[C@H](N)C[C@]1(c1cccc(O)c1)C2 |  | 74 |  |  |  |  |  | 101 |  |  |  | 7.5 | 19.5 | 10.1
7 | C[C@@H]1CN(CCCc2ccccc2)[C@H]2C[C@H](N(C)C)C[C@]1(c1cccc(O)c1)C2 |  | 104 | 6.5 |  | 9.9 | 0.28 | 18.4 | 55 | 38 |  |  |  |  | 
8 | CCN[C@H]1C[C@H]2C[C@@](c3cccc(O)c3)(C1)[C@H](C)CN2CCCc1ccccc1 |  | 14 | 33 | > 5000 | 8.22 | 3.35 | 264 |  |  |  |  |  |  | 
9 | C[C@H]1CN(CCCc2ccccc2)[C@@H]2C[C@@H](N)C[C@@]1(c1cccc(O)c1)C2 |  | 44 | 20.6 | > 5000 |  |  |  |  |  |  |  |  |  | 21.7
10 | C[C@@H]1CN(CCCc2ccccc2)[C@H]2C[C@H](N(C)CC3CC3)C[C@]1(c1cccc(O)c1)C2 |  | 109 | 2.7 |  | 0.92 | 0.43 | 9.04 | 24 | 10.3 | 40 | 38 |  |  | 
